Data as given in ChEMBL document CHEMBL5236549, “Discovery of 2-Sulfinyl-Diazabicyclooctane Derivatives, Potential Oral β-Lactamase Inhibitors for Infections Caused by Serine β-Lactamase-Producing Enterobacterales” (J Med Chem, 2021).
Converted amounts (≈) assume the structure as drawn. The source made the active and inactive calls. The rule behind the calls is not given here.

Columns and labels:
Escherichia coli [1] = test: Antibacterial activity against Escherichia coli assessed as inhibition of bacterial growth incubated for 16 to 24 hrs by CLSI based two-fold serial dilution method; type: functional; settings: time 16-24 hrs
Procedure, shortened: (§1)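 CLSI broth microdilution with twofold serial dilutions in cation-adjusted Mueller Hinton broth. Inoculum set from OD625 to about 5 × 10⁴ cfu/well final. Plates incubated at 35 °C for 16−20 h. MIC is the lowest concentration with no growth visible to the unaided eye.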

Escherichia coli [2] = test: Antibacterial activity against Escherichia coli expressing KPC-2 assessed as inhibition of bacterial growth incubated for 16 to 24 hrs by CLSI based two-fold serial dilution method; type: functional; settings: time 16-24 hrs; procedure, shortened: as §1
Escherichia coli [3] = test: Antibacterial activity against Escherichia coli expressing CTX-M-15 assessed as inhibition of bacterial growth incubated for 16 to 24 hrs by CLSI based two-fold serial dilution method; type: functional; settings: time 16-24 hrs; procedure, shortened: as §1
Escherichia coli [4] = test: Antibacterial activity against Escherichia coli expressing CMY-2 assessed as inhibition of bacterial growth incubated for 16 to 24 hrs by CLSI based two-fold serial dilution method; type: functional; settings: time 16-24 hrs; procedure, shortened: as §1
Escherichia coli [5] = test: Antibacterial activity against Escherichia coli expressing OXA-48 assessed as inhibition of bacterial growth incubated for 16 to 24 hrs by CLSI based two-fold serial dilution method; type: functional; settings: time 16-24 hrs; procedure, shortened: as §1
Enterobacter cloacae [6] = test: Antibacterial activity against Enterobacter cloacae SR200030 assessed as inhibition of bacterial growth incubated for 16 to 24 hrs by CLSI based two-fold serial dilution method; type: functional; settings: time 16-24 hrs
Procedure, shortened: (§2)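 CLSI broth microdilution in cation-adjusted Mueller Hinton broth, twofold serial dilutions, about 5 × 10⁴ cfu/well from OD625, 35 °C for 16−20 h. MIC is the lowest concentration with no visible growth.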

Klebsiella pneumoniae [7] = test: Antibacterial activity against Klebsiella pneumoniae SR100758 assessed as inhibition of bacterial growth incubated for 16 to 24 hrs by CLSI based two-fold serial dilution method; type: functional; settings: time 16-24 hrs; procedure, shortened: as §2
Klebsiella pneumoniae [8] = test: Antibacterial activity against Klebsiella pneumoniae SR200263 assessed as inhibition of bacterial growth incubated for 16 to 24 hrs by CLSI based two-fold serial dilution method; type: functional; settings: time 16-24 hrs; procedure, shortened: as §2
Klebsiella pneumoniae [9] = test: Antibacterial activity against Klebsiella pneumoniae SR200487 assessed as inhibition of bacterial growth incubated for 16 to 24 hrs by CLSI based two-fold serial dilution method; type: functional; settings: time 16-24 hrs; procedure, shortened: as §2
Klebsiella pneumoniae [10] = test: Antibacterial activity in ICR mouse infected with Klebsiella pneumoniae SR08667 assessed as reduction in bacterial colony forming units at 30 mg/kg,po administered upto 48 hrs after infection; type: functional, organism-based
Procedure, shortened: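 Urinary tract infection model in 5-week-old female ICR mice, N = 5 per arm. 1.2 × 10⁶ CFU given transurethrally, urethra tied for 4 h. Oral dosing at 4, 8, 28 and 32 h post-infection in 0.5% methylcellulose: ceftibuten 30 mg/kg alone, ceftibuten 10 mg/kg plus prodrug 3, 10 or 30 mg/kg, or both at 30 mg/kg. Kidneys homogenized at 4 or 48 h and plated on modified Drigalski agar. Read-out is change in log CFU/kidney versus untreated controls at treatment start.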

Enterobacter cloacae [11] = test: Antibacterial activity against Enterobacter cloacae SR36276 assessed as inhibition of bacterial growth incubated for 16 to 20 hrs by CLSI based two-fold serial dilution method
Enterobacter cloacae [12] = test: Antibacterial activity against Enterobacter cloacae SR100108 assessed as inhibition of bacterial growth incubated for 16 to 20 hrs by CLSI based two-fold serial dilution method
Klebsiella pneumoniae [13] = test: Antibacterial activity against Klebsiella pneumoniae SR09635 assessed as inhibition of bacterial growth incubated for 16 to 20 hrs by CLSI based two-fold serial dilution method
Klebsiella pneumoniae [14] = test: Antibacterial activity against Klebsiella pneumoniae SR09603 assessed as inhibition of bacterial growth incubated for 16 to 20 hrs by CLSI based two-fold serial dilution method
Klebsiella pneumoniae [15] = test: Antibacterial activity against Klebsiella pneumoniae SR201325 assessed as inhibition of bacterial growth incubated for 16 to 20 hrs by CLSI based two-fold serial dilution method
[16] = Stability of the compound in phosphate buffer at pH 7.0 assessed as parent compound remaining at 40 degreeC measured after 16 hrs; type: physicochemical; settings: read-out: Stability
Procedure, shortened: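 Compound held in pH 7.0 phosphate buffer at 40 °C for 16 h; amount remaining reported as %.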

[17] = Cmax in rat at 5 mg/kg,po by LC/MS/MS analysis; type: ADME, organism-based; parameters: dose 5 mg/kg, route po; settings: in vivo
Procedure, shortened: (§3)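 Plasma of the parent acid measured by LC/MS/MS (methanol precipitation, positive ESI, external standard); oral values follow prodrug dosing (rat fed, dog and monkey fasted). AUC from 0 h to last time point by linear trapezoid; F from oral AUC versus iv AUC of the parent. N = 2 (rat, dog), N = 3 (monkey, mouse).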

[18] = AUC in rat at 5 mg/kg,po by LC/MS/MS analysis; type: ADME, organism-based; parameters: dose 5 mg/kg, route po; settings: in vivo; procedure, shortened: as §3
[19] = Tmax in rat at 5 mg/kg,po by LC/MS/MS analysis; type: ADME, organism-based; settings: in vivo
[20] = Oral bioavailability in rat at 5 mg/kg by LC/MS/MS analysis; type: ADME, organism-based; settings: in vivo; procedure, shortened: as §3
[21] = Cmax in dog at 10 mg/kg,po by LC/MS/MS analysis; type: ADME, organism-based, Canis lupus familiaris; parameters: dose 10 mg/kg, route po; settings: in vivo; procedure, shortened: as §3
[22] = AUC in dog at 10 mg/kg,po by LC/MS/MS analysis; type: ADME, organism-based, Canis lupus familiaris; parameters: dose 10 mg/kg, route po; settings: in vivo; procedure, shortened: as §3
[23] = Tmax in dog at 10 mg/kg,po by LC/MS/MS analysis; type: ADME, organism-based, Canis lupus familiaris; settings: in vivo
[24] = Oral bioavailability in dog at 10 mg/kg by LC/MS/MS analysis; type: ADME, organism-based, Canis lupus familiaris; settings: in vivo; procedure, shortened: as §3
[25] = Cmax in monkey at 10 mg/kg,po by LC/MS/MS analysis; type: ADME, organism-based, Macaca mulatta; parameters: dose 10 mg/kg, route po; settings: rhesus monkey, in vivo; procedure, shortened: as §3
[26] = AUC in monkey at 10 mg/kg,po by LC/MS/MS analysis; type: ADME, organism-based, Macaca mulatta; parameters: dose 10 mg/kg, route po; settings: rhesus monkey, in vivo; procedure, shortened: as §3
[27] = Tmax in monkey at 10 mg/kg,po by LC/MS/MS analysis; type: ADME, organism-based, Macaca mulatta; settings: rhesus monkey, in vivo
[28] = Oral bioavailability in monkey at 10 mg/kg by LC/MS/MS analysis; type: ADME, organism-based, Macaca mulatta; settings: rhesus monkey, in vivo; procedure, shortened: as §3

Q: For `Nc1nc(/C(=C/CC(=O)O)C(=O)N[C@@H]2C(=O)N3C(C(=O)O)=CCS[C@H]23)cs1` [CEFTIBUTEN], which MIC (Escherichia coli [1]) is on record?
A: > 32 µg/mL

Q: What about the MIC (Escherichia coli [2]) of the same compound?
A: 16 µg/mL (≈ 39 µM)

Q: And the MIC (Escherichia coli [3])?
A: 32 µg/mL (≈ 78 µM)

Q: And the MIC (Escherichia coli [4])?
A: > 32 µg/mL

Q: What about the MIC (Escherichia coli [5]) of the same compound?
A: > 32 µg/mL

Q: What about the MIC (Enterobacter cloacae [6]) of the same compound?
A: > 32 µg/mL

Q: What about the MIC (Klebsiella pneumoniae [7]) of the same compound?
A: > 32 µg/mL

Q: What about the MIC (Klebsiella pneumoniae [8]) of the same compound?
A: > 32 µg/mL

Q: And the MIC (Klebsiella pneumoniae [9])?
A: > 32 µg/mL

Q: And the Activity (Klebsiella pneumoniae [10])?
A: inactive

Q: And the MIC (Enterobacter cloacae [11])?
A: > 32 µg/mL

Q: What about the MIC (Enterobacter cloacae [12]) of the same compound?
A: > 32 µg/mL

Q: And the MIC (Klebsiella pneumoniae [13])?
A: > 32 µg/mL

Q: What about the MIC (Klebsiella pneumoniae [14]) of the same compound?
A: > 32 µg/mL

Q: What about the MIC (Klebsiella pneumoniae [15]) of the same compound?
A: > 32 µg/mL

Q: For `CCOC(=O)[C@@H](F)ON1C(=O)N2C[C@H]1CC[C@H]2[S@@+](C)[O-]`, which remaining at 16 h [16] is on record?
A: 11%

Q: What about the Cmax [17] of the same compound?
A: 2150 ng/mL

Q: What about the AUC [18] of the same compound?
A: 2300 ng·h/mL

Q: What about the Tmax [19] of the same compound?
A: 30 min

Q: What about the bioavailability [20] of the same compound?
A: 74.4%

Q: What about the Cmax [21] of the same compound?
A: 10600 ng/mL

Q: And the AUC [22]?
A: 26000 ng·h/mL

Q: What about the Tmax [23] of the same compound?
A: 1 h

Q: What about the bioavailability [24] of the same compound?
A: 68.3%

Q: And the Cmax [25]?
A: 4510 ng/mL

Q: What about the AUC [26] of the same compound?
A: 8320 ng·h/mL

Q: What about the Tmax [27] of the same compound?
A: 1 h

Q: What about the bioavailability [28] of the same compound?
A: 29.9%
